# The full list was thinned out, with hits kept by preference.
# ABCB6 inh MLPCN: ABCB6 transporter inhibitors, primary screen, K562-ABCB6 cells, flow cytometry, MLPCN library. K562-ABCB6 porphyrin accumulation, 1 h; hits give low values. fluorescence ratio to DMSO, % at 10 µM. hit rate 0.19% among 360,000;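 active means fluorescence ratio to DMSO below 75%, the collection mean minus 3 SD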;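 further: signal is porphyrin accumulated inside mitochondria; lower ratio means ABCB6 inhibition with less porphyrin fluorescence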
# Target sequence (Q9NP58 whole entry, looked up): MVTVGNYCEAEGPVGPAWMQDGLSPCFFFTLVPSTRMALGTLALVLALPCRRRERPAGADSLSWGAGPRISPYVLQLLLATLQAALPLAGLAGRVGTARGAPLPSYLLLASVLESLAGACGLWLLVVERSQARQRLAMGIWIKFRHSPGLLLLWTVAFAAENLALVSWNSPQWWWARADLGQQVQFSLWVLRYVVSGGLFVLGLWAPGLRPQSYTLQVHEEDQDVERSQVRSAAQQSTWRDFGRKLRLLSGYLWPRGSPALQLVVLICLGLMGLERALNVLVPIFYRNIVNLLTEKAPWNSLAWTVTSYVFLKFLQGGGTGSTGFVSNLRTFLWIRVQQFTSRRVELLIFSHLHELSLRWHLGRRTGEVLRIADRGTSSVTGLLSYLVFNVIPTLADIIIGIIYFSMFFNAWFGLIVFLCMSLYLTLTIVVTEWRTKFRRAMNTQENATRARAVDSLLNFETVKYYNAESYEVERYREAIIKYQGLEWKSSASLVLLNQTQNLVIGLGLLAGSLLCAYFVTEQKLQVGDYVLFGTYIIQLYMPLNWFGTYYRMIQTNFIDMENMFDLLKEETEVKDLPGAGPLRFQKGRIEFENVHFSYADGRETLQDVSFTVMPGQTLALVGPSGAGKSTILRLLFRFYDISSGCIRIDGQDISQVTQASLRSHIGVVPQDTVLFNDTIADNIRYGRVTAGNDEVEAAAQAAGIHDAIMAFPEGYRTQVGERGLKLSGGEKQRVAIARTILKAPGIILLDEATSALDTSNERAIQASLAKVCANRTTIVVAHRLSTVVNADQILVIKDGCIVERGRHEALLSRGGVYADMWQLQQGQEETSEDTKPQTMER
# Myeloid diff 2: induction of myeloid progenitor differentiation, primary screen, cell-based, flow cytometry, MLPCN library; ER-HoxA9 myeloid progenitors, lysozyme-GFP differentiation; calls only at 10 µM; hit rate 1% among 360,000; AID 624256, 2012;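 active means normalized GFP-positive differentiation at or above the plate's own cutoff, the solvent-only control mean plus 3 SD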;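 further: cells exposed to compound for four days before flow analysis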
# Xi reactivation: activators of inactive X chromosome reactivation, primary screen, imaging, XiGFP fibroblasts, GFP high-content imaging, set 2. XiGFP mouse fibroblasts, % GFP-positive cells imaging, 3 d; cells co-treated with 5-aza-dC sensitizer; scaled so ellipticine positive control = 100%. activation, % at 7.58 µM. hit rate 0.055% among 360,000;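 active means mean normalized replicate activation at least 10% and every replicate at or above 10%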
#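 System: SV40-immortalized XiGFP fibroblast cells, line 68-5-11 / Incubation: 3-day compound exposure, then 15 min fixation at room temperature / Compound: single concentration per compound, delivered by pin transfer / Buffer or medium: DMEM plus 5-aza-dC sensitizer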
# Myeloid diff: inducers of myeloid progenitor differentiation, confirmation, cell-based, GFP/Mac1 flow cytometry, cherry pick 01 | ER-HoxA9 myeloid progenitors, GFP/Mac1 double-positive flow | hit rate 2% among 2,300 | shares compounds with Myeloid diff 2 | calls only;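 active means share of green or green-and-red cells above 9 and 9% in run 1 or 4 and 3% in run 2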
# GFP autofluor: compound fluorescence in myeloid differentiation counter-screen | fluorescence response, % (test concentration not listed) | hit rate 7.4% among 2,300 | shares compounds with Myeloid diff 2 | ER-HoxA9 myeloid progenitors, no estrogen, GFP autofluorescence flow cytometry; vehicle wells 0%, positive control 100% | AID 651707;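 active means over 5% cells positive for green fluorescent reporter, or over 2% positive for both it and APC stain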
# Hits are given with their value; - = inactive; ? = inconclusive; . = no result given; + = active, no number.
SMILES,ABCB6 inh MLPCN,Myeloid diff 2,Xi reactivation,Myeloid diff,GFP autofluor
CCC(=O)Nc1cccc(C(=O)/C=C/c2cccs2)c1,-,-,-,.,.
CCC(=O)Nc1cccc(C(=O)/C=C/c2ccccc2)c1,-,-,.,-,-
O=C(O)c1ccc(-c2ccc(O)c(F)c2)cc1,-,-,-,-,-
CCC(C)Sc1cc(-c2nc3ccccn3c2NC2CCCCC2)ccc1OC (stereo not given),-,-,-,.,.
C[C@H](CO)N1C[C@H](C)[C@@H](CN(C)C(=O)NC2CCCCC2)Oc2ccc(NC(=O)CCN3CCOCC3)cc2CC1=O,.,.,-,.,.
CCCN1C[C@H](C)[C@H](OC)CN(C)C(=O)c2cc(NC(=O)c3cccc(OC)c3)ccc2OC[C@H]1C,.,.,-,.,.
C[C@H](CO)N1C[C@H](C)[C@H](CN(C)Cc2ccc(-c3ccccc3)cc2)Oc2cc(C#CC(C)(C)O)ccc2S1(=O)=O,.,.,-,.,.
Cc1ccc(F)c(NC=C2C(=O)OC(C)(C)OC2=O)c1,-,-,.,-,-
Cc1noc(C)c1NC(=O)Nc1ccc2c(c1)C(=O)N([C@H](C)CO)C[C@H](C)[C@H](CN(C)Cc1ccc(C(F)(F)F)cc1)OCCCC[C@@H](C)O2,.,.,-,.,.
O=C(Cc1cc(=O)[nH][nH]1)N/N=C/C(Cl)=C/c1ccccc1,-,-,.,-,-
O=C(Nc1ccc2c(c1)CCCN2C(=O)c1cccs1)c1cccc(F)c1,-,?,-,.,.
COc1ccccc1C(=O)Nc1ccnn1C1CCN(C(=O)c2ccoc2C)CC1,-,-,-,.,.
COc1cc(/C=C2\SC(=S)N(CCC(=O)N3CCN(C)CC3)C2=O)cc(OC)c1OC,-,+,-,-,-
Cc1ccc2c(CN3CCCCC3)cc(=O)oc2c1C,-,-,-,.,.
Clc1ccc(C2=Nc3cc(Cl)ccc3OC2)cc1,-,-,-,.,.
C[C@@H]1CCCCO[C@H](CN(C)C(=O)Nc2ccccc2)[C@H](C)CN([C@H](C)CO)C(=O)c2cc(NC(=O)c3ccccc3)ccc2O1,.,.,-,.,.
O=c1oc2ccc3ccccc3c2cc1-c1nnc(-c2ccccc2)o1,-,-,.,.,.
COc1cccc(CN2[C@@H](CO)[C@@H](c3ccccc3)C23CN(Cc2ccccc2OC)C3)c1,.,.,-,.,.
COc1ccc(NS(=O)(=O)c2cc(N)ccc2N2CCCCC2)cc1,-,-,-,.,.
CC[N+]1(CC)CC2=Cc3c(ccc4ccccc34)CC2C1 (stereo not given),-,+,.,-,-
CCOc1ccc2nc(NC(=O)CSc3nc4c(c(=O)n(C)c(=O)n4C)n3C(C)C)sc2c1,-,-,.,.,.
N#Cc1c(C(F)(F)F)cc(-c2ccccc2)nc1SCC(=O)Nc1sc2c(c1C#N)CCC2,-,-,.,-,-
CCCC(=O)Nc1ccc2c(c1)OC[C@@H](C)N(Cc1cncnc1)C[C@@H](C)[C@H](OC)CN(C)C2=O,.,.,-,.,.
Cc1ccc(S(=O)(=O)N2CCCCC2)cc1,-,-,-,.,.
CCC(C)N(C(=O)Cn1nnc2ccccc21)C(C(=O)NCc1ccco1)c1cccc(OC)c1 (stereo not given),-,-,.,-,-
SMILES,ABCB6 inh MLPCN,Myeloid diff 2,Xi reactivation,Myeloid diff,GFP autofluor
C[C@H]1CN([C@@H](C)CO)C(=O)c2cc(NC(=O)Cc3ccccc3)ccc2O[C@@H]1CN(C)Cc1ccc(-c2ccccc2)cc1,.,.,-,.,.
C[C@H]1CN([C@@H](C)CO)S(=O)(=O)c2ccc(-c3ccc(F)cc3)cc2O[C@@H]1CN(C)C,.,.,-,.,.
CCC(=O)N1C[C@H](C)[C@@H](OC)CN(C)C(=O)c2ccc(NC(=O)c3cc(C)on3)cc2OC[C@H]1C,.,.,-,.,.
CCC(COC)NCc1cn(-c2ccc(OC)cc2)nc1-c1cccc(F)c1 (stereo not given),-,+,-,-,-
CCNC(=O)C[C@@H]1CC[C@@H]2[C@H](COc3ccc(NC(=O)c4ccc(F)cc4)cc3C(=O)N2C)O1,.,.,-,.,.
C[C@H](CO)N1C[C@H](C)[C@@H](CN(C)S(C)(=O)=O)Oc2ccc(NC(=O)Nc3ccc(F)cc3)cc2C1=O,.,.,-,.,.
Cc1noc(C)c1NC(=O)N(C)C[C@H]1OCCCC[C@@H](C)Oc2ccc(NS(=O)(=O)c3ccccc3)cc2C(=O)N([C@@H](C)CO)C[C@@H]1C,.,.,-,.,.
Cc1cc(C)nc(/N=C(/NC(=O)Nc2cccc(Cl)c2)Nc2ccccc2)n1,-,-,.,-,-
CCOC(=O)c1c(-c2ccc(OC)cc2)csc1NC(=O)CSc1ncnc2sccc12,-,-,-,-,-
COc1ccc(S(=O)(=O)N[C@H]2CC[C@H](CCn3cc(-c4cccc(F)c4)nn3)O[C@@H]2CO)cc1,.,.,-,.,.
O=C(C[C@@H]1C[C@@H]2c3cc(NC(=O)NC4CCCC4)ccc3O[C@@H]2[C@H](CO)O1)NCCN1CCCCC1,.,.,-,.,.
C[C@@H]1CN([C@@H](C)CO)S(=O)(=O)c2ccc(Br)cc2O[C@H]1CN(C)C(=O)CN(C)C,-,+,-,-,-
Clc1ccc(Cn2ncc3c(N4CCN(c5ccccc5)CC4)ncnc32)cc1,-,+,-,+,-
Cc1cccc(C(=O)N[C@H](C(=O)Nc2cccc(S(=O)(=O)N3CCCC3)c2)C(C)C)c1,-,-,-,-,-
c1ccc(C2=Nc3ccccc3OC2)cc1,-,-,.,-,-
CC(C)C1Nc2ccc(C(=O)NC3CCCCC3)cc2NC1=O (stereo not given),-,-,.,.,.
Nc1nnc(N)c2ccccc12,-,+,-,-,-
C/C=C/c1ccc2c(c1)[C@H]1[C@H](CCN1S(=O)(=O)c1ccc(C)cc1)[C@H](CO)N2,.,.,-,.,.
CCN(Cc1ccccc1)C(=O)C1CCN(C/C(C)=C/c2ccccc2)CC1,-,-,-,-,-
CN1c2ccc(-c3cccc(F)c3)cc2[C@@H]2[C@@H](CCN2S(=O)(=O)c2cccc(F)c2)[C@H]1CO,.,.,-,.,.
O=C1N/C(=C/c2cccs2)C(=O)N1Cc1ccccc1F,-,-,-,.,.
C=CCn1c(C)cc(-c2csc(NCC)n2)c1C,-,+,-,-,-
[O-][n+]1onc2c1CCc1c-2nn(-c2ccccc2Cl)[n+]1[O-],-,.,.,.,.
C[C@@H]1CCCCO[C@H](CN(C)Cc2ccccc2)[C@@H](C)CN([C@@H](C)CO)C(=O)c2cc(NS(=O)(=O)c3ccc(F)cc3)ccc2O1,.,.,-,.,.
Fc1ccc(C2CCCCN2Cc2nc(CC3CC3)no2)cc1 (stereo not given),-,-,-,.,.
SMILES,ABCB6 inh MLPCN,Myeloid diff 2,Xi reactivation,Myeloid diff,GFP autofluor
Cc1noc(C)c1NC(=O)N(C)C[C@@H]1Oc2ccc(NC(=O)CCCCCC(=O)Nc3ccccc3N)cc2C(=O)N([C@@H](C)CO)C[C@H]1C,.,.,-,.,.
C[C@@H]1CN([C@@H](C)CO)C(=O)Cc2cc(N(C)C)ccc2O[C@@H]1CN(C)C(=O)Nc1ccc(F)cc1,.,.,-,.,.
CCC(=O)Nc1ccc2c(c1)C(=O)N(C)[C@H]1CC[C@H](CC(=O)NCCCN(C)C)O[C@@H]1CO2,.,.,-,.,.
O=C(OCc1ccccc1)N1CCOCCOCCN(C(=O)OCc2ccccc2)CCOCCOCC1,-,+,.,-,-
Cc1noc(C)c1NC(=O)N(C)C[C@H]1Oc2ccc(NS(C)(=O)=O)cc2CC(=O)N([C@@H](C)CO)C[C@@H]1C,.,.,-,.,.
CC1CCN(c2nc(-c3cccnc3)nc3scc(-c4ccccc4)c23)CC1,-,-,-,.,.
